# PKA-R2B activ – activates the human PKA-R2B holoenzyme complex. P22694+P31323. PKA-R2B holoenzyme dissociation, Cy5-IP20 fluorescence polarization; R2B truncated from residue 108, S112A mutant; 0% DMSO only, 100% 113 µM cGMP. activation, % at 11.4 µM. 340,000 compounds, 0.079% hits;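 active means activation above a cutoff set at the mean over all compounds plus 3 SD, cut at about 18% in these data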;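 further: higher means more holoenzyme dissociation and a rise in polarization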
# Target sequence (P31323 whole entry, looked up, other chains not shown, the tested form may be a part): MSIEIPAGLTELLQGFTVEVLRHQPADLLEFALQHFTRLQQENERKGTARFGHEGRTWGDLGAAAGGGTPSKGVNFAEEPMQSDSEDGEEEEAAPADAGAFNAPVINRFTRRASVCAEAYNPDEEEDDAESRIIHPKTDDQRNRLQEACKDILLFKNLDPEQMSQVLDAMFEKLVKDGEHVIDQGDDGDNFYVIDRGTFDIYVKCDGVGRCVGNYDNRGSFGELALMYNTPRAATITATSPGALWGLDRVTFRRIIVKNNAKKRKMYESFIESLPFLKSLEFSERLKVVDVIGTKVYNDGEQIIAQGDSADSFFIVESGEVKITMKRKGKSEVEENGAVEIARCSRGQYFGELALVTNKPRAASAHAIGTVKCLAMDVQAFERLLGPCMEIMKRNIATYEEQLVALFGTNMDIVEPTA
# PKA-R1A act – activates the PKA-R1A holoenzyme complex | AID 504707 | 340,000 compounds, 0.083% hits | P00514+P68181 | activation, % at 11.4 µM | PKA-R1A dissociation, Cy5-IP20 fluorescence polarization; scaled: DMSO 0%, 113 µM cGMP 100%;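 active means percent activation above the mean of all tested compounds plus 3 SD, cut at about 19% in these data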;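 further: higher means more PKAc released from R1A so a rise in polarization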
# SIRT5 block – blocks human SIRT5 desuccinylation of peptide; Q9NXA8; Purified SirT5, succinyl-peptide AMC, trypsin-coupled fluorescence; inhibition, % at 15 µM; 330,000 compounds, 1.1% hits; in the data active means inhibition above about 15%
# CRFBP-R2 block – CRF-BP/CRF-R2 complex antagonism; HEK293 CRF-R2/CRF-BP, CRF-induced calcium fluorescence; 350,000 compounds, 0.59% hits; AID 588475; inhibition, % at 11.8 µM;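 active means inhibition of the ligand-induced calcium signal above about 50% at the single tested concentration, limit read from the data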
# S100A4 MyoIIA – blocks human S100A4 binding to myosin IIA peptide; P26447; S100A4/TAMRA-MyoIIA peptide fluorescence polarization; 360,000 compounds, 0.14% hits; AID 652163; inhibition, % at 10.7 µM;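 active means mean inhibition of at least 70% across replicates, with every replicate also reaching that level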
# Target sequence (P26447 whole entry, looked up): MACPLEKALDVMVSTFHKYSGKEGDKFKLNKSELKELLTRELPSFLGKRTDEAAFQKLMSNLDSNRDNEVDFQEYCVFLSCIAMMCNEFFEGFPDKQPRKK
#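 assay system = human S100A4 monomer with TAMRA-labelled myosin IIA peptide | also added = labelled myosin peptide probe, 5 nM | incubation = 5 min between mix addition and reading | control set = DMSO and TFP controls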
# An asterisk follows results filed as active; nt = no result shown; + = active, no number; ! = a repeat was not active. Rows were chosen to be rich in hits. Some 1.5% of all compounds tested hit in one or more screens of this group.
SMILES,PKA-R2B activ,PKA-R1A act,SIRT5 block,CRFBP-R2 block,S100A4 MyoIIA
COc1ccc(N/N=C(/N=Nc2nc(C)cc(=O)[nH]2)c2ccccc2)cc1,6,-21,nt,57*,nt
CCCCCCCCN1C(=O)[C@H](CC(=O)NCC2CCCCC2)C[C@@]2(C(=O)OC)CCCCC=C12,nt,nt,16*,nt,-15
O=S(=O)(c1ccc(F)cc1)N1CCCCN2[C@H](CO)[C@H](c3ccc(-c4ccccc4F)cc3)[C@H]2C1,nt,nt,-1,nt,-8
COC1(OC)C=CC(=O)C=C1NC(=O)c1ccccc1OC(C)=O,-5,-6,nt,104*,-1
CCCN1C[C@H](C)[C@@H](OC)CN(C)C(=O)c2cc(NC(=O)Nc3ccccc3F)ccc2OC[C@H]1C,nt,nt,3,nt,7
O=C(C[C@@H]1CC[C@@H](NC(=O)CC2CC2)[C@H](CO)O1)NCc1ccc(Cl)cc1,nt,nt,5,nt,135*
Cc1ccc(-c2cnc3c(c2)C(=O)N([C@H](C)CO)C[C@H](C)[C@@H](CN(C)Cc2ccccc2F)O3)cc1,-5,-14,13*!,-1,5
O=C(NC[C@H]1[C@@H](c2ccccc2)[C@@H](CO)N1Cc1ccccn1)NC1CCCC1,nt,nt,3,nt,12
COc1ccc(S(=O)(=O)N[C@@H]2C=C[C@H](CC(=O)NCCc3ccccc3)O[C@H]2CO)cc1,nt,nt,13,nt,13
COc1ccc(NC(=O)Nc2ccc3c(c2)C(=O)N([C@@H](C)CO)C[C@@H](C)[C@@H](CN(C)Cc2ccc(C(F)(F)F)cc2)O3)cc1,nt,nt,20*,nt,4
Cc1ccc(S(=O)(=O)Nc2ccc3c(c2)C(=O)N([C@@H](C)CO)C[C@@H](C)[C@@H](CN(C)S(=O)(=O)c2ccccc2)OCCCC[C@H](C)O3)cc1,3,1,0,-4,2
O=C1c2cccc3cccc(c23)C(=O)N1c1nccs1,6,-1,nt,21,nt
O=C(NCC1CC1)c1cc2c(c(-c3cccc(-c4ccccc4F)c3)n1)[C@@H](CCO)N(C(=O)CC1CC1)C2,nt,nt,15*,nt,-8
CC(=O)c1cccc(NC(=O)c2ccc3c(c2)OCO3)c1,-6,-10,0,7,0
C[C@@H]1CN([C@@H](C)CO)S(=O)(=O)c2ccc(C#CC3CCCCC3)cc2O[C@H]1CN(C)Cc1cccnc1,nt,nt,13,nt,10
CC(C)C#Cc1ccc([C@H]2[C@@H](CO)N(C(=O)c3cccc(F)c3)[C@H]2C#N)cc1,nt,nt,-3,nt,109*
C[C@@H]1CN([C@H](C)CO)S(=O)(=O)c2ccc(C#CC3CCCC3)cc2O[C@H]1CN(C)C(=O)Cc1ccccc1,-4,-11,17*!,4,-6
Cc1cc(F)ccc1S(=O)(=O)Nc1ncnc2sccc12,2,-3,23*,-4,-1
N#C[C@H]1[C@@H](c2ccc(-c3cccc(F)c3)cc2)[C@@H](CO)N1C(=O)c1cccnc1,nt,nt,1,nt,-1
CN1CCN(C(=O)C[C@@H]2CC[C@H]3[C@@H](COc4ccc(NC(=O)C5CC5)cc4C(=O)N3C)O2)CC1,nt,nt,-3,nt,-6
CN(c1ccc(O)cc1)c1nc(-c2cccs2)cs1,-2,-10,-2,12,53
O=C(CCN1CCCCC1)N[C@H]1CC[C@H](CC(=O)N2CCC(Cc3ccccc3)CC2)O[C@H]1CO,nt,nt,6,nt,13
CCOc1ccc(N2CC(C(=O)NCc3ccccc3)CC2=O)cc1 (stereo not drawn),-1,-4,-7,11,-17
Cc1[nH]c2ccccc2c1C(=O)C(=O)N1CCN(c2ccccc2Cl)CC1,-14,-6,34*,-21,-4
C[C@@H]1CN([C@H](C)CO)S(=O)(=O)c2ccc(C#Cc3ccc(F)cc3)cc2O[C@@H]1CN(C)C(=O)NC1CCCC1,nt,nt,2,nt,28
SMILES,PKA-R2B activ,PKA-R1A act,SIRT5 block,CRFBP-R2 block,S100A4 MyoIIA
CCNC(=O)C[C@@H]1CC[C@H]2[C@H](COc3ccc(NC(=O)c4ccc(F)cc4)cc3C(=O)N2C)O1,nt,nt,-2,nt,-3
CCCCCCCCNc1ccccc1S(=O)(=O)NCc1ccccc1,-3,-3,-1,-17,-2
CCN1CCN(C(=O)c2ccc(C(F)(F)F)cc2)CC1,-2,6,20*,-4,3
O=C(Nc1ccccc1F)N1C[C@@H]2N[C@H](C1)C2c1ccc(/C=C/c2ccccc2)cc1 (stereo partly drawn),nt,nt,27*,nt,18
Cc1cc(S(=O)(=O)Nc2nc(CN3CCOCC3)nc3sc4c(c23)CCC4)cc(C)c1C,9,10,3,5,-4
COc1ccc(CN2CCCCC2C)c(C)c1C (stereo not drawn),-3,0,nt,-16,nt
O=c1ccc2[n+]([O-])c3ccc(O)cc3oc-2c1,6,11,11,9,+
CCOC(=O)CNC(=O)CSc1nc(Cc2cccs2)nc2ccccc12,2,5,0,6,-5
O=C(N/C(=C/c1ccco1)C(=O)N1CCOCC1)c1ccc([N+](=O)[O-])cc1,2,-7,1,-13,10
Cc1nnc2n(Cc3ccccc3)c(=O)c3c4c(sc3n12)COC(C)(C)C4,-11,1,nt,87*,nt
CC1(C)NC(=O)N(CCOCCOc2ccccc2-c2ccccc2)C1=O,3,-1,26*,16,6
N#CCC(=O)Nc1ccc(C(=O)OCC(=O)NNC(=O)c2ccc(Cl)cc2)cc1,-5,-2,-3,3,0
O=C(Nc1cc(S(=O)(=O)N2CCCCC2)ccc1N1CCCCC1)C1CC1,-5,-8,-3,103*,1
Cc1ccc(S(=O)Cc2ccc(C(=O)N3CCN(C(=O)c4ccco4)CC3)o2)cc1 (stereo not drawn),-1,-5,-1,-3,-4
CC=Cc1ccc2n(c1=O)C[C@H]1[C@H](CO)[C@@H](C(=O)NCc3ccccc3)[C@@H]2N1S(C)(=O)=O (mixture of isomers),nt,nt,-25,nt,nt
OC[C@@H]1[C@H](c2ccccc2)C2(CN(Cc3nccs3)C2)N1Cc1cccnc1,nt,nt,20*,nt,3
COc1ccc(C)cc1S(=O)(=O)N1CCN(S(=O)(=O)c2cc(C)ccc2OC)CC1,-12,-14,nt,54*,nt
O=C(C[C@H]1CC[C@@H]2[C@H](COC[C@H](O)CN2C(=O)C2CC2)O1)NCc1ccncc1,nt,nt,-5,nt,5
Cc1ccc(S(=O)(=O)N(C)C[C@H]2OCc3cn(nn3)CCCC(=O)N([C@@H](C)CO)C[C@H]2C)cc1,nt,nt,-1,nt,5
OCCOCCn1c(C(CO)Nc2nc(-c3ccccc3Br)cs2)nc2ccccc21 (stereo not drawn),-2,-6,23*,-7,9
Cc1ccc(CN2C(=O)N/C(=C\c3cccn3-c3cccc(C(=O)O)c3)C2=O)cc1,6,-2,10,1,9
CCCCCCCCSc1n[nH]c(N)n1,-1,-6,0,-1,2
C[C@H]1CN([C@@H](C)CO)S(=O)(=O)c2ccc(C#Cc3ccccc3F)cc2O[C@H]1CN(C)C(=O)c1ccc2c(c1)OCO2,nt,nt,17*,nt,-5

# High-throughput results deposited in PubChem BioAssay by several laboratories.
